Experimental data: ChEMBL document CHEMBL1821706, “Unprecedented citrinin trimer tricitinol B functions as a novel topoisomerase IIα inhibitor” (J Med Chem, 2011)
The source made the active and inactive calls. The rule behind the calls is not given here.

Columns and labels:
[1] = target: DNA topoisomerase 2-alpha (Homo sapiens) (UniProt P11388); assay: Inhibition of human topoisomerase 2alpha-mediated poststrand-passage DNA religation after 6 mins by agarose gel electrophoresis
Outline: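 Topo II (6 units) with 0.25 μg supercoiled pBR322 in cleavage buffer with 1 mM APPNHP and 5 mM MgCl2. Cleavage/religation equilibrium set at 37 °C for 6 min. Compound added just before religation, which was started by a rapid shift from 37 to 55 °C for 5 min. SDS stop, then 1% agarose electrophoresis.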

HL-60 [2] = assay: Induction of apoptosis in human HL60 cells assessed as DNA ladder formation after 24 hrs using Annexin-V/PI double-staining by flow cytometric analysis; assay type: functional, cell-based
Outline: (§1)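 HL60 cells were treated with 2.5, 5.0, 7.5 or 10.0 μM for 24 h for DNA ladder analysis, representative of three experiments. Apoptotic fractions were measured after 2.5–10 μM for 24 h, or 10 μM over a time course, by Annexin/PI staining and flow cytometry (early plus late apoptotic cells), as mean ± SD of three experiments.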

[3] = target: DNA topoisomerase 2-alpha (Homo sapiens) (UniProt P11388); assay: Induction of human topoisomerase 2alpha-mediated prestrand-passage DNA cleavage after 6 mins by agarose gel electrophoresis
Outline: (§2)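 Supercoiled pBR322 (0.25 μg) was incubated with 6 units of topo II in cleavage buffer containing 5 mM MgCl2 at 37 °C for 6 min; the post-strand-passage reactions also received 1 mM APPNHP. Reactions were stopped with SDS and proteinase K, digested at 50 °C for 30 min, heated to 70 °C, and run on 1% agarose gels.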

HCT-116 [4] = assay: Induction of apoptosis in human HCT116 cells assessed as increase in cleaved PARP levels after 24 hrs by Western blotting; assay type: functional, cell-based
Outline: (§3)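 Cells (2×10^5/mL) were exposed to 2.5–10 μM for 24 h, then whole-cell lysates were made. Pro-/cleaved caspase-3, caspase-8, pro-/cleaved caspase-9, PARP (116 kDa full length, 85 kDa fragment) and Bid were probed by Western blot with ECL detection.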

KB [5] = assay: Cytotoxicity against vincristine-resistant human KB cells over expressing P-glycoprotein after 72 hrs by SRB assay; assay type: functional, cell-based
Outline: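 Adherent human tumour lines were seeded and exposed in triplicate to graded compound concentrations at 37 °C for 72 h. Growth was read by sulforhodamine B staining. IC50 (50% growth inhibition) was obtained by the Logit method from at least three independent experiments and reported as mean ± SD.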

[6] = target: DNA topoisomerase 2-alpha (Homo sapiens) (UniProt P11388); assay: Inhibition of human topoisomerase 2alpha-mediated prestrand-passage DNA religation after 6 mins by agarose gel electrophoresis
Outline: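 Topo II (6 units) with 0.25 μg supercoiled pBR322 in cleavage buffer with 5 mM CaCl2; equilibrium at 37 °C for 6 min. Compound added just before religation. Cleavage complex trapped with EDTA, NaCl added to block recleavage, samples put on ice. Religation started with cold MgCl2 (8.5 mM final), stopped with SDS, then 1% agarose electrophoresis.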

HCT-116 [7] = assay: Induction of apoptosis in human HCT116 cells assessed as increase in cleaved caspase 3 levels after 24 hrs by Western blotting; assay type: functional, cell-based; outline: as §3
HMEC [8] = assay: Selectivity ratio of IC50 for human HMEC cells to IC50 for BxPC3 cells
HCT-116 [9] = assay: Induction of apoptosis in human HCT116 cells assessed as accumulation at G2/M phase at 5 uM after 24 hrs using PI staining based flow cytometric analysis (reference value: 24.23%)
HL-60 [10] = assay: Induction of apoptosis in human HL60 cells assessed as DNA ladder formation at 2.5 to 10 uM after 24 hrs using Annexin-V/PI double-staining by flow cytometric analysis; assay type: functional; outline: as §1
HL-60 [11] = assay: Induction of apoptosis in human HL60 cells assessed as PARP cleavage at 10 uM after 24 hrs by Western blotting preincubated for 2 hrs with 20 uM pancaspase inhibitor Z-VAD-FMK; assay type: functional, cell-based
Outline: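 HL60 cells were pretreated with 20 μM Z-IETD-FMK, Z-LEHD-FMK or Z-VAD-FMK, then cultured with 10 μM compound for 24 h. Cleaved PARP and caspases were probed by Western blot. Three independent experiments were run.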

HL-60 [12] = assay: Induction of DNA damage in human HL60 cells assessed as increased histone H2AX expression after 1 hr by agarose gel electrophoresis; assay type: functional, cell-based
[13] = target: DNA topoisomerase 2-alpha (Homo sapiens) (UniProt P11388); assay: Inhibition of human topoisomerase 2alpha-mediated unwinding of linearized pBR322 assessed as DNA intercalation at 8 to 200 uM
Outline: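 Unwinding (intercalation) test: EcoRI-linearized pBR322 (0.1 μg) incubated with compound and 2 units T4 DNA ligase in ligase buffer at 22 °C for 30 min. Stopped at 60 °C for 10 min, compound removed by phenol extraction, ligation products resolved on agarose gel.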

HCT-116 [14] = assay: Induction of apoptosis in human HCT116 cells assessed as activation of caspase 8 at 2.5 to 10 uM after 24 hrs by Western blotting; assay type: functional, cell-based; outline: as §3
HL-60 [15] = assay: Induction of apoptosis in human HL60 cells assessed as increase in cleaved PARP levels after 24 hrs by Western blotting; assay type: functional, cell-based; outline: as §3
MDA-MB-468 = assay: Selectivity ratio of IC50 for human HMEC cells to IC50 for MDA-MB-468 cells
HL-60 [16] = assay: Cytotoxicity against human HL60 cells after 72 hrs by MTT assay; assay type: functional, cell-based; conditions: HL-60, 72 h
Outline: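 Cells were treated in triplicate with graded concentrations for 72 h at 37 °C and read by MTT. IC50 is the concentration giving 50% growth inhibition, derived by the Logit method from at least three independent experiments and given as mean ± SD.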

HMEC [17] = assay: Selectivity ratio of IC50 for human HMEC cells to IC50 for A431 cells
HCT-116 [18] = assay: Induction of apoptosis in human HCT116 cells assessed as accumulation at S phase at 5 uM after 24 hrs using PI staining based flow cytometric analysis (reference value: 27%)
KB [19] = assay: Drug resistance index, ratio of IC50 for vincristine-resistant human KB cells to IC50 for human KB cells; assay type: functional
[20] = target: DNA topoisomerase 2-alpha (Homo sapiens) (UniProt P11388); assay: Induction of human topoisomerase 2alpha-mediated poststrand-passage DNA cleavage after 6 mins by agarose gel electrophoresis; outline: as §2
HMEC [21] = assay: Selectivity ratio of IC50 for human HMEC cells to IC50 for SGC7901 cells

DNA topoisomerase 2-alpha (Homo sapiens), sequence (P11388 whole entry): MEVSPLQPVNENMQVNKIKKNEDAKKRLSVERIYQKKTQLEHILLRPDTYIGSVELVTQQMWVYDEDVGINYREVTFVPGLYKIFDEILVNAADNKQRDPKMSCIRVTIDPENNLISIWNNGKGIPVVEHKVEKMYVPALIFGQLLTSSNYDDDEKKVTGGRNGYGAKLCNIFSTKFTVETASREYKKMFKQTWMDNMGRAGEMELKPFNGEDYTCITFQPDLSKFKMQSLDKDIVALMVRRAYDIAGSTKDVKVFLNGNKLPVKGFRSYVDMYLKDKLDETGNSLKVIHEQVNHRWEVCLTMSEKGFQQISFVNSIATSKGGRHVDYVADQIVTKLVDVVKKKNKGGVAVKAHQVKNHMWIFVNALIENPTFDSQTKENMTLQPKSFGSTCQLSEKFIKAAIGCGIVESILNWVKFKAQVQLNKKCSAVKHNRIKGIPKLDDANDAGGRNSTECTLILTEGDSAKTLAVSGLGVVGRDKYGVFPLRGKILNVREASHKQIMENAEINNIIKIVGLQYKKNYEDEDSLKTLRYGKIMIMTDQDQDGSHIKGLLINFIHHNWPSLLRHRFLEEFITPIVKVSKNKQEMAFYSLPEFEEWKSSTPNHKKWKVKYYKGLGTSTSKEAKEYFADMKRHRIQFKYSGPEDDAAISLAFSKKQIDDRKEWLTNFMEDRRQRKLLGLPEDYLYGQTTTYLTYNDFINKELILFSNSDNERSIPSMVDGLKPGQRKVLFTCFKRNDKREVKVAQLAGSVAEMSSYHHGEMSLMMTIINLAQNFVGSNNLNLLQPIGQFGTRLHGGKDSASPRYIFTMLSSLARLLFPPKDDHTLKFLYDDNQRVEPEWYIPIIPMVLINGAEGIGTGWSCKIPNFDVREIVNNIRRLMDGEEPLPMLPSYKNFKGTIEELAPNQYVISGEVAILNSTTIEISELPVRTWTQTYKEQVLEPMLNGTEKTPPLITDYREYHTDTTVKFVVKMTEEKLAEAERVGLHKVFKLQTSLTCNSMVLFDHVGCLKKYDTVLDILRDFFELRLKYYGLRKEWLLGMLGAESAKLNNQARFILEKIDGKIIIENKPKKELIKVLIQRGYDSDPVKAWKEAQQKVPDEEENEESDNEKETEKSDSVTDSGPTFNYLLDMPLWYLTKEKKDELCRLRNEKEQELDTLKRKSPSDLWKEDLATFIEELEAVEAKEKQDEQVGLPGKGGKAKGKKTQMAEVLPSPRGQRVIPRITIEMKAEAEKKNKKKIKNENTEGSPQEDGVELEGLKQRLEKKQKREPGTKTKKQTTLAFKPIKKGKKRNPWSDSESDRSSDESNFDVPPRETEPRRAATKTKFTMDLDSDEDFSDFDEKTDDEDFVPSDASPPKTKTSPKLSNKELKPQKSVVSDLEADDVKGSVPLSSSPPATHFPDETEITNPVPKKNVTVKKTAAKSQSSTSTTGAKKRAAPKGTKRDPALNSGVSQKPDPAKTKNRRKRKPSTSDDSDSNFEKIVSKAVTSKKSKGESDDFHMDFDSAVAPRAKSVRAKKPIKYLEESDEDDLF

- inhibition [1]: Dose-dependent effect
- Activity [3]: Dose-dependent effect
- inhibition [6]: Dose-dependent effect
- inhibition [13]: Active
- Activity [20]: Dose-dependent effect
SMILES: COC1O[C@H](C)[C@@H](C)c2c(C)c3c(c(O)c21)[C@@H]1O[C@H](C)[C@@H](C)c2c(C)c(O)c([C@H]4O[C@H](C)[C@@H](C)c5c(C)c(O)cc(O)c54)c(c21)O3 (some centres not stated) [TRICITRINOL B]
- Activity (HL-60 [2]): Dose-dependent effect
- Activity (HCT-116 [4]): Dose-dependent effect
- IC50 (KB [5]): 4.6 µM
- Activity (HCT-116 [7]): Dose-dependent effect
- Ratio IC50 (HMEC [8]): 2
- Activity (HCT-116 [9]): 42.06%
- Activity (HL-60 [10]): 10%
- Activity (HL-60 [11]): inactive
- Activity (HL-60 [12]): Dose-dependent effect
- Activity (HCT-116 [14]): Active
- Activity (HL-60 [15]): Dose-dependent effect
- Ratio IC50 (MDA-MB-468): 2
- IC50 (HL-60 [16]): 3.2 µM
- Ratio IC50 (HMEC [17]): 2
- Activity (HCT-116 [18]): 20.42%
- Ratio IC50 (KB [19]): 0.94
- Ratio IC50 (HMEC [21]): 2
